Laboratory results from ChEMBL document CHEMBL3585255, “The Cephalostatins. 24. Isolation, Structure, and Cancer Cell Growth Inhibition of Cephalostatin 20” (2015).

How the values were obtained:
Type in all cases: functional
[1] = Cytotoxicity against human BxPC3 cells after 48 hrs by sulforhodamine B assay; details: BXPC-3, 48 h
How it was run: (§1)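 Cells in RPMI1640 with 5% fetal bovine serum were plated in 96-well plates and incubated 24 h before serial dilutions of compound were added. After 48 h exposure, cells were fixed with trichloroacetic acid and stained with sulforhodamine B, and optical density was read on a plate reader. GI50, the concentration giving 50% reduction in net protein increase, was calculated from the OD data.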

MCF7 = assay: Cytotoxicity against human MCF7 cells after 48 hrs by sulforhodamine B assay; details: MCF7, 48 h; how it was run: as §1
SF-268 = assay: Cytotoxicity against human SF268 cells after 48 hrs by sulforhodamine B assay; details: SF-268, 48 h; how it was run: as §1
NCI-H460 = assay: Cytotoxicity against human NCI-H460 cells after 48 hrs by sulforhodamine B assay; details: NCI-H460, 48 h; how it was run: as §1
[2] = Cytotoxicity against human KM20L2 cells after 48 hrs by sulforhodamine B assay; details: KM-20L2, 48 h; how it was run: as §1
DU-145 = assay: Cytotoxicity against human DU145 cells after 48 hrs by sulforhodamine B assay; details: DU-145, 48 h; how it was run: as §1

CO[C@H]1c2nc3c(nc2C[C@@H]2CC[C@H]4C5=C[C@@H]6O[C@]7(O[C@](C)(CO)C[C@H]7O)[C@@H](C)[C@]6(O)[C@@]5(C)[C@H](O)C[C@@H]4[C@]21C)C[C@@]1(C)[C@@H](CC[C@H]2C4=CC[C@@H]5[C@H](C)[C@@]6(OC[C@]45C(=O)C[C@@H]21)OC(C)(C)C[C@H]6O)C3 [CEPHALOSTATIN 18]
GI50 [1]: 3.3 nM | GI50 (MCF7): 3.3 nM | GI50 (SF-268): 7.8 nM | GI50 (NCI-H460): 2.8 nM | GI50 [2]: 3.1 nM | GI50 (DU-145): 20 nM

CO[C@H]1c2nc3c(nc2C[C@@H]2CC[C@H]4C5=CC[C@@H]6[C@H](C)[C@@]7(OC[C@]56C(=O)C[C@@H]4[C@]21C)OC(C)(C)C[C@H]7O)C[C@@]1(C)[C@@H](CC[C@H]2C4=C[C@@H]5O[C@]6(O[C@](C)(CO)C[C@H]6O)[C@@H](C)[C@]5(O)[C@@]4(C)[C@H](O)C[C@@H]21)C3 [CEPHALOSTATIN 19]
GI50 [1]: 3.9 nM | GI50 (MCF7): 7.4 nM | GI50 (SF-268): 78 nM | GI50 (NCI-H460): 5.3 nM | GI50 [2]: 6.1 nM | GI50 (DU-145): 30 nM
